# From publication PMC2674521 (Journal of pharmaceutical sciences, 2009)
# “And” between values parts separate entries of the source, which are not always exact repeats. Equal entries are not always repeated. Where two headings read alike, the source gives them in different places.
# Experiments:
# [1] = no reference given; cited from earlier work
# [2] = system: HSA; conditions: cited from earlier work
# [3] = system: RSA; conditions: ref 46; cited from earlier work
# [4] = molecular target: T1, canine serum albumin (CSA) (Canis lupus familiaris, UniProt P49822); type: in vitro ADME; conditions: for Unbound level: CSA solutions containing warfarin; for Free tracer: CSA solutions with added ibuprofen
# T1 sequence (P49822 25-608): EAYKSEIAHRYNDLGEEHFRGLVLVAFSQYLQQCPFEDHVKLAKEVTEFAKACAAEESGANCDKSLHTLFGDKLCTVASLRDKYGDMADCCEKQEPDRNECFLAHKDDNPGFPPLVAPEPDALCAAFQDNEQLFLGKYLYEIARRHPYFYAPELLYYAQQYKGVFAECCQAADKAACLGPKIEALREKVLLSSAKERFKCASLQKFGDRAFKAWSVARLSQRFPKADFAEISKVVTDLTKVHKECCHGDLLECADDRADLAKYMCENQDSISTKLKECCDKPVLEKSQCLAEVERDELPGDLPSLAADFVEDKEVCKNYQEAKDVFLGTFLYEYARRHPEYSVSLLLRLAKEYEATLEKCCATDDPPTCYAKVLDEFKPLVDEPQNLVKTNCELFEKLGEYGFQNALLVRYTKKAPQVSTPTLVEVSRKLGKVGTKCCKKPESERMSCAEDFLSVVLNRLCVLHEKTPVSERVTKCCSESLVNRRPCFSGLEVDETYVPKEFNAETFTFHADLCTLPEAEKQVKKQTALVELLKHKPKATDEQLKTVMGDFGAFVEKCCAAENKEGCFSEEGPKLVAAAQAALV
# [5] = molecular target: T2, human serum albumin (HSA) (Homo sapiens, UniProt P02768); conditions: cited from earlier work; for % bound to HSA: 40 mg/mL HSA solution
# T2 sequence (P02768 25-609): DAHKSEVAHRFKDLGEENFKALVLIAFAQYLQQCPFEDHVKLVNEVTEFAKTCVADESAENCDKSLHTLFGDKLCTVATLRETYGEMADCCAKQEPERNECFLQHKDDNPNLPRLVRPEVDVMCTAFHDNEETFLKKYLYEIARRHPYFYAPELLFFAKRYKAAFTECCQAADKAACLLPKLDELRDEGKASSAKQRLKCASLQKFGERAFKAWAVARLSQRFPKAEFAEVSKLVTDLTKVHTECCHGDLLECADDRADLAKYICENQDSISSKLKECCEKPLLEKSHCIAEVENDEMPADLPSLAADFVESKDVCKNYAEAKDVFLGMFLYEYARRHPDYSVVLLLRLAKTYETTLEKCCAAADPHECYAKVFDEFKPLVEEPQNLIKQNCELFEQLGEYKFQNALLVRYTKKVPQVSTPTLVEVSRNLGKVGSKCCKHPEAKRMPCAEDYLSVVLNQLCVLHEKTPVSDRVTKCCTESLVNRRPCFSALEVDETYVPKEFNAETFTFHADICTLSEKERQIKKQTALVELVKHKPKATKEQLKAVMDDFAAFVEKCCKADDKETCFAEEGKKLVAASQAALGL
# [6] = molecular target: T2, human serum albumin (HSA); type: in vitro ADME; conditions: for increase in free radiopharmaceutical level: 8:1 warfarin:HSA mole ratio vs drug-free; for Unbound [^64Cu]Cu-PTSM: HSA; for % Free [^64Cu]Cu-PTSM: 49°C, 2.5% v/v ethanol
# Outline: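 HSA (globulin-free, ≥99.5% fatty acid free) reconstituted in 0.9% saline at 0.66 mM. 100 µL of drug in saline (3.3–53 mM, pH 7) or saline alone (drug-free control) added to 1.0 mL, giving 40 mg/mL HSA at 0.5:1–8:1 drug:HSA. 2–8 µCi 64Cu tracer added and vortexed. Triplicate aliquots ultrafiltered (30,000 Da NMWL) within 5 min, 64Cu gamma-counted.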
# [7] = molecular target: rat serum (Rattus norvegicus, UniProt P02770); conditions: RSA solution; cited from earlier work
# rat serum (Rattus norvegicus, UniProt P02770), sequence (P02770 25-608): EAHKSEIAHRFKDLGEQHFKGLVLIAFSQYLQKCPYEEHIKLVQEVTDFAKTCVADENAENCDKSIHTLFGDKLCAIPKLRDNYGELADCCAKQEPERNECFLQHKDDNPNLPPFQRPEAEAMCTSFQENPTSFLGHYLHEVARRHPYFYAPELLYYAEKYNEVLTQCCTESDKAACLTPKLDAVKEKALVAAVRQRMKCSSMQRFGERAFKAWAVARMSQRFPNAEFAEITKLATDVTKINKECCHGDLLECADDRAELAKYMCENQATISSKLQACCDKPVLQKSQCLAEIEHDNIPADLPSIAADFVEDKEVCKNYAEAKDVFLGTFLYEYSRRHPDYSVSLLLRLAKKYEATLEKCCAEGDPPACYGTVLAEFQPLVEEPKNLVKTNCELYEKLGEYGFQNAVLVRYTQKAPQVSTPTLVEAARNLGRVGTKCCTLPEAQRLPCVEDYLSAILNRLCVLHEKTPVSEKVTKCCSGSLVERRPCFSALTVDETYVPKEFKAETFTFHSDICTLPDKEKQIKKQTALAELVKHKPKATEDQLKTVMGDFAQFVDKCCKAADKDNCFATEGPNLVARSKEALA
# [8] = system: rat serum; type: in vitro ADME
# [9] = ref 37, 38; cited from earlier work
# [10] = Ultrafiltration of [^64Cu]Cu-PTSM in protein-free saline
# Outline: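 Membrane-integrity control without protein: 25 µL ethanol (2.5% v/v) added to 1.0 mL saline containing [64Cu]Cu-PTSM, compared with saline alone. Ultrafiltered through 30,000 Da NMWL membranes, n = 5 per group. % free tracer from 64Cu gamma counts of measured ultrafiltrate and starting-solution volumes.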
# [11] = molecular target: T1, canine serum albumin (CSA); conditions: no competing drug; cited from earlier work
# [12] = HSA solutions with even high concentrations of L-tryptophan
# [13] = drug-free HSA control (drug:HSA mole ratio 0), 40 mg/mL HSA
# [14] = ibuprofen:HSA mole ratio 0.5, 40 mg/mL HSA
# [15] = ibuprofen:HSA mole ratio 1, 40 mg/mL HSA
# [16] = ibuprofen:HSA mole ratio 2, 40 mg/mL HSA
# [17] = ibuprofen:HSA mole ratio 4, 40 mg/mL HSA
# [18] = ibuprofen:HSA mole ratio 8, 40 mg/mL HSA
# [19] = ibuprofen:HSA mole ratios up to 4:1
# [20] = warfarin:HSA mole ratio 0.5, 40 mg/mL HSA
# [21] = warfarin:HSA mole ratio 1, 40 mg/mL HSA
# [22] = warfarin:HSA mole ratio 2, 40 mg/mL HSA
# [23] = warfarin:HSA mole ratio 4, 40 mg/mL HSA
# [24] = warfarin:HSA mole ratio 8, 40 mg/mL HSA
compound,measurement,setting,value
CC1(C)S[C@@H]2[C@H](NC(=O)Cc3ccccc3)C(=O)N2[C@H]1C(=O)O [Benzylpenicillin],extent of protein binding in human plasma,[1],50%
same,affinity constant for the IIA site of HSA,[2]; ref 10,1200 M⁻¹
same,affinity (Ka) for the IIA site of HSA,[2]; ref 40-42,1200 M⁻¹
same,affinity for site IIA of HSA (Ka),[2]; reference not given,1200 M⁻¹
Cn1nnnc1SCC1=C(C(=O)O)N2C(=O)[C@@H](NC(=O)[C@H](O)c3ccccc3)[C@H]2SC1 [Cephmandole],binding to HSA (Ka),[2]; ref 32,1200 M⁻¹
NS(=O)(=O)c1cc(C(=O)O)c(NCc2ccco2)cc1Cl [Furosemide],binding to RSA,[3],≤ 99.1%
CC(C)Cc1ccc(C(C)C(=O)O)cc1 (stereo not shown) [Ibuprofen],affinity (Ka) for the IIIA site of HSA,[2]; ref 10,2.7e+06 M⁻¹
same,affinity for the IIIA site of HSA (Ka),[2]; reference not given,2.7e+06 M⁻¹
N[C@@H](Cc1c[nH]c2ccccc12)C(=O)O [L-tryptophan],affinity (Ka) for the IIIA site of HSA,[2]; ref 29-31,10000 M⁻¹
CC(=O)CC(c1ccccc1)c1c(O)c2ccccc2oc1=O (stereo not shown) [Warfarin],affinity for HSA (Ka),[2]; ref 45,340000 M⁻¹
same,affinity for HSA (Ka),[2]; ref 47,340000 M⁻¹
same,affinity for HSA (Ka),[2]; reference not given,340000 M⁻¹
"CN=C([S-])N/N=C(C)/C(C)=N/NC([S-])=NC.[Cu+2] [[^64Cu]Cu-ATSM, diacetyl bis(N^4-methylthiosemicarbazonato)copper(II)]",Unbound level,[4],37.0%
same,Free tracer,[4],43.8%
same,% bound to HSA,[5],approx. 95%
same,increase in free radiopharmaceutical level,[6],300–500%
same,displacement from HSA,[6]; [12],not observed
same,% Free (corrected),[6]; [13],5.9 ± 0.4%
same,% Free (corrected),[6]; [14],7.1 ± 0.6%
same,% Free (corrected),[6]; [15],7.5 ± 0.8%
same,% Free (corrected),[6]; [16],8.2 ± 1.1%
same,% Free (corrected),[6]; [17],7.3 ± 0.8%
same,% Free (corrected),[6]; [18],10.5 ± 1.1%
same,displacement from HSA,[6]; [19],no displacement
same,% Free (corrected),[6]; [20],7.3 ± 0.2%
same,% Free (corrected),[6]; [21],9.4 ± 0.8%
same,% Free (corrected),[6]; [22],12.4 ± 0.9%
same,% Free (corrected),[6]; [23],14.5 ± 0.6%
same,% Free (corrected),[6]; [24],19.0 ± 1.7%
"CN=C([S-])N/N=C/C(C)=N/NC([S-])=NC.[Cu+2] [[^64Cu]Cu-PTSM, pyruvaldehyde bis(N^4-methylthiosemicarbazonato)copper(II)]",% free,[7],14.1 ± 0.3%
same,% Free [^64Cu]Cu-PTSM,[8]; drug:RSA mole ratio 0,14.7 ± 1.2%
same,% Free [^64Cu]Cu-PTSM,[8]; furosemide:RSA mole ratio 1,20.2 ± 0.7%
same,% Free [^64Cu]Cu-PTSM,[8]; furosemide:RSA mole ratio 8,28.6 ± 0.6%
same,% Free [^64Cu]Cu-PTSM,[8]; phenylbutazone:RSA mole ratio 1,18.6 ± 0.4%
same,% Free [^64Cu]Cu-PTSM,[8]; phenylbutazone:RSA mole ratio 8,20.6 ± 0.4%
same,% Free [^64Cu]Cu-PTSM,[8]; warfarin:RSA mole ratio 1,19.8 ± 0.5%
same,% Free [^64Cu]Cu-PTSM,[8]; warfarin:RSA mole ratio 8,24.1 ± 0.5%
same,log P,[9],1.9
same,free fraction,"[4]; 40 mg/mL CSA, 8:1 mole ratio of warfarin (first value)",36.1 ± 2.8%
same,% bound to HSA,[5],approx. 95%
same,% free,[5]; HSA solution,4.3 ± 0.2%
same,Free tracer (% free),[10]; saline + 2.5% v/v ethanol,68.0 ± 2.3%
same,Free tracer (% free),[10]; saline control,67.2 ± 0.7%
same,% free in canine serum albumin (CSA) solutions,[11],approximately 42%
same,effect of fatty acid addition on HSA binding,"[6]; 1:1 fatty acid:HSA ratios (capric, myristic, palmitic, oleic)",little effect
same,level of free [^64Cu]Cu-PTSM relative to fatty acid-free,"[6]; 6:1 fatty acid:HSA mole ratios (capric, myristic, palmitic, oleic)",approximately doubled
same,increase in free radiopharmaceutical level,[6],300–500%
same,displacement from HSA,[6]; [12],not observed
same,% free,"[6]; HSA with highest concentration of tryptophan, 4.8 mM (1.0 mg/mL)",3.2 ± 0.1%
same,Unbound [^64Cu]Cu-PTSM,[6]; incubated at 49°C for 30 min,3.8 ± 0.2%
same,Unbound [^64Cu]Cu-PTSM,[6]; room temperature control solutions,4.2 ± 0.6%
same,% Free (corrected),"[6]; benzylpenicillin:HSA mole ratio 0.5, 40 mg/mL HSA",3.8 ± 0.1%
same,% Free (corrected),"[6]; benzylpenicillin:HSA mole ratio 1, 40 mg/mL HSA",3.5 ± 0.1%
same,% Free (corrected),"[6]; benzylpenicillin:HSA mole ratio 2, 40 mg/mL HSA",3.3 ± 0.2%
same,% Free (corrected),"[6]; benzylpenicillin:HSA mole ratio 4, 40 mg/mL HSA",3.4 ± 0.1%
same,% Free (corrected),"[6]; benzylpenicillin:HSA mole ratio 8, 40 mg/mL HSA",3.3 ± 0.1%
same,% Free [^64Cu]Cu-PTSM,"[6]; capric acid:HSA 1:1, 40 mg/mL HSA",7.5 ± 0.3 (4) %
same,% Free [^64Cu]Cu-PTSM,"[6]; capric acid:HSA 6:1, 40 mg/mL HSA",12.6 ± 3.5 (5) %
same,displacement from HSA,"[6]; cephmandole, drug:HSA mole ratios up to 4:1",not displaced
same,% Free (corrected),"[6]; cephmandole:HSA mole ratio 0.5, 40 mg/mL HSA",3.5 ± 0.1%
same,% Free (corrected),"[6]; cephmandole:HSA mole ratio 1, 40 mg/mL HSA",3.2 ± 0.2%
same,% Free (corrected),"[6]; cephmandole:HSA mole ratio 2, 40 mg/mL HSA",3.5 ± 0.1%
same,% Free (corrected),"[6]; cephmandole:HSA mole ratio 4, 40 mg/mL HSA",4.2 ± 0.2%
same,% Free (corrected),[6]; [13],4.0 ± 0.1% and 4.0% and 4.0 ± 0.4%
same,increase in free [^64Cu]Cu-PTSM in solution,[6]; furosemide:HSA 8:1 mole ratio vs drug-free,> 700%
same,% Free (corrected),"[6]; furosemide:HSA mole ratio 1, 40 mg/mL HSA",8.4 ± 0.2%
same,% Free (corrected),[6]; [14],3.4 ± 0.1%
same,% Free (corrected),[6]; [15],3.4 ± 0.3%
same,% Free (corrected),[6]; [16],3.2 ± 0.5%
same,% Free (corrected),[6]; [17],4.8 ± 0.2%
same,% Free (corrected),[6]; [18],10.1 ± 0.6%
same,displacement from HSA,[6]; [19],no displacement
same,% Free [^64Cu]Cu-PTSM,"[6]; myristic acid:HSA 1:1, 40 mg/mL HSA",6.8 ± 0.3 (4) %
same,% Free [^64Cu]Cu-PTSM,"[6]; myristic acid:HSA 6:1, 40 mg/mL HSA",14.6 ± 0.8 (5) %
same,% Free [^64Cu]Cu-PTSM,"[6]; oleic acid:HSA 1:1, 40 mg/mL HSA",6.0 ± 0.3 (4) %
same,% Free [^64Cu]Cu-PTSM,"[6]; oleic acid:HSA 6:1, 40 mg/mL HSA",12.7 ± 0.7 (4) %
same,% Free [^64Cu]Cu-PTSM,"[6]; palmitic acid:HSA 1:1, 40 mg/mL HSA",5.6 ± 0.2 (3) %
same,% Free [^64Cu]Cu-PTSM,"[6]; palmitic acid:HSA 6:1, 40 mg/mL HSA",9.6 ± 0.3 (4) %
same,% Free (corrected),"[6]; phenylbutazone:HSA mole ratio 1, 40 mg/mL HSA",7.1 ± 0.1%
same,% Free (corrected),"[6]; phenylbutazone:HSA mole ratio 8, 40 mg/mL HSA",28.7 ± 0.8%
same,% Free (corrected),[6]; [20],4.6 ± 0.1%
same,% Free (corrected),[6]; [21],5.8 ± 0.7%
same,% Free (corrected),[6]; [22],7.7 ± 0.8%
same,% Free (corrected),[6]; [23],14.8 ± 0.3%
same,% Free (corrected),[6]; [24],20.1 ± 1.5%
C=CC1=C(C)/C(=C/c2[nH]c(Cc3[nH]c(/C=C4\NC(=O)C(C)=C4C=C)c(C)c3CCC(=O)O)c(CCC(=O)O)c2C)NC1=O [bilirubin],association with HSA (Ka),"[2]; site believed distinct from the IIA and IIIA drug sites, no reference given",9.5e+07 M⁻¹
ethylglyoxal bis(thiosemicarbazonato)copper(II) [[^64Cu]Cu-ETS],Unbound level,[4],40.4%
same,Free tracer,[4],39.5%
same,% Free (corrected),[6]; [13],40.6 ± 1.1%
same,% Free (corrected),[6]; [14],43.9 ± 2.2%
same,% Free (corrected),[6]; [15],42.1 ± 2.7%
same,% Free (corrected),[6]; [16],45.8 ± 2.6%
same,% Free (corrected),[6]; [17],43.6 ± 3.1%
same,% Free (corrected),[6]; [18],49.6 ± 1.2%
same,interaction with HSA on addition of site IIA or IIIA drugs,"[6]; warfarin, ibuprofen up to 8:1",unaffected
same,% Free (corrected),[6]; [20],42.8 ± 1.6%
same,% Free (corrected),[6]; [21],44.2 ± 1.2%
same,% Free (corrected),[6]; [22],45.2 ± 1.3%
same,% Free (corrected),[6]; [23],42.8 ± 3.4%
same,% Free (corrected),[6]; [24],44.7 ± 2.7%
